Assay results taken from ChEMBL document CHEMBL1137348, “Determination of the binding mode of thienopyrimidinedione antagonists to the human gonadotropin releasing hormone receptor using structure-activity relationships, site-directed mutagenesis, and homology modeling” (J Med Chem, 2006).
pIC50: −log10 of the molar value.

Assays:
[1] = biological target: Gonadotropin-releasing hormone receptor (Homo sapiens, UniProt P30968, D302A); test: Displacement of [His5, D-Tyr6]GnRH from GnRHR D302A mutant expressed in COS7 cells; type: cell-based, COS-7
Gonadotropin-releasing hormone receptor (Homo sapiens, UniProt P30968, D302A), sequence (P30968 whole entry D302A): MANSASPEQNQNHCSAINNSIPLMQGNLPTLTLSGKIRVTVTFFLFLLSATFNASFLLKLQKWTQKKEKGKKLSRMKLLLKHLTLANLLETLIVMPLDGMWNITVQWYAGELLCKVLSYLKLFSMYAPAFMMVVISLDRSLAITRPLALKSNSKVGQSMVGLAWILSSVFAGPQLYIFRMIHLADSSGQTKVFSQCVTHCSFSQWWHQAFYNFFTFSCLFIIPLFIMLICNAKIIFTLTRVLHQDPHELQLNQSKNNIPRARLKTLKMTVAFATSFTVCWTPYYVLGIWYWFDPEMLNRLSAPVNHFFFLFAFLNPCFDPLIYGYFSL
How it was run: (§1)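 Human GnRH-R mutants (all in F272(6.40)L background) electroporated into COS-7 cells. Membranes taken 36-48 h later and lysed by nitrogen cavitation. Shaken 2 h at room temperature, then filtered and scintillation counted.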

[2] = biological target: Gonadotropin-releasing hormone receptor (Homo sapiens, UniProt P30968, L300A); test: Displacement of [His5, D-Tyr6]GnRH from GnRHR L300A mutant expressed in COS7 cells; type: cell-based, COS-7; how it was run: as §1
Gonadotropin-releasing hormone receptor (Homo sapiens, UniProt P30968, L300A), sequence (P30968 whole entry L300A): as the sequence (P30968 whole entry D302A) above, with L300A, A302D counted along it

[3] = biological target: Gonadotropin-releasing hormone receptor (Homo sapiens, UniProt P30968, M24I); test: Displacement of [His5, D-Tyr6]GnRH from GnRHR M24I mutant expressed in COS7 cells; type: cell-based, COS-7; how it was run: as §1
Gonadotropin-releasing hormone receptor (Homo sapiens, UniProt P30968, M24I), sequence (P30968 whole entry M24I): as the sequence (P30968 whole entry D302A) above, with M24I, A302D counted along it

[4] = biological target: Gonadotropin-releasing hormone receptor (Homo sapiens, UniProt P30968, Y284L); test: Displacement of [His5, D-Tyr6]GnRH from GnRHR Y284L mutant expressed in COS7 cells; type: cell-based, COS-7; how it was run: as §1
Gonadotropin-releasing hormone receptor (Homo sapiens, UniProt P30968, Y284L), sequence (P30968 whole entry Y284L): as the sequence (P30968 whole entry D302A) above, with Y284L, A302D counted along it

[5] = biological target: Gonadotropin-releasing hormone receptor (Homo sapiens, UniProt P30968, Y290L); test: Displacement of [His5, D-Tyr6]GnRH from GnRHR Y290L mutant expressed in COS7 cells; type: cell-based, COS-7; how it was run: as §1
Gonadotropin-releasing hormone receptor (Homo sapiens, UniProt P30968, Y290L), sequence (P30968 whole entry Y290L): as the sequence (P30968 whole entry D302A) above, with Y290L, A302D counted along it

[6] = biological target: Gonadotropin-releasing hormone receptor (Homo sapiens, UniProt P30968, Q208E); test: Displacement of [His5, D-Tyr6]GnRH from GnRHR Q208E mutant expressed in COS7 cells; type: cell-based, COS-7; how it was run: as §1
Gonadotropin-releasing hormone receptor (Homo sapiens, UniProt P30968, Q208E), sequence (P30968 whole entry Q208E): as the sequence (P30968 whole entry D302A) above, with Q208E, A302D counted along it

[7] = biological target: Gonadotropin-releasing hormone receptor (Homo sapiens, UniProt P30968, N27A); test: Displacement of [His5, D-Tyr6]GnRH from GnRHR N27A mutant expressed in COS7 cells; type: cell-based, COS-7; how it was run: as §1
Gonadotropin-releasing hormone receptor (Homo sapiens, UniProt P30968, N27A), sequence (P30968 whole entry N27A): as the sequence (P30968 whole entry D302A) above, with N27A, A302D counted along it

[8] = biological target: Gonadotropin-releasing hormone receptor (Homo sapiens, UniProt P30968, F309Q); test: Displacement of [His5, D-Tyr6]GnRH from GnRHR F309Q mutant expressed in COS7 cells; type: cell-based, COS-7; how it was run: as §1
Gonadotropin-releasing hormone receptor (Homo sapiens, UniProt P30968, F309Q), sequence (P30968 whole entry F309Q): as the sequence (P30968 whole entry D302A) above, with A302D, F309Q counted along it

[9] = biological target: Gonadotropin-releasing hormone receptor (Homo sapiens, UniProt P30968, D302N); test: Displacement of [His5, D-Tyr6]GnRH from GnRHR D302N mutant expressed in COS7 cells; type: cell-based, COS-7; how it was run: as §1
Gonadotropin-releasing hormone receptor (Homo sapiens, UniProt P30968, D302N), sequence (P30968 whole entry D302N): as the sequence (P30968 whole entry D302A) above, with A302N counted along it

[10] = biological target: Gonadotropin-releasing hormone receptor (Homo sapiens, UniProt P30968, F309L); test: Displacement of [His5, D-Tyr6]GnRH from GnRHR F309L mutant expressed in COS-7 cells; type: cell-based; how it was run: as §1
Gonadotropin-releasing hormone receptor (Homo sapiens, UniProt P30968, F309L), sequence (P30968 whole entry F309L): as the sequence (P30968 whole entry D302A) above, with A302D, F309L counted along it

[11] = biological target: Gonadotropin-releasing hormone receptor (Homo sapiens, UniProt P30968, H306E); test: Displacement of [His5, D-Tyr6]GnRH from GnRHR H306E mutant expressed in COS7 cells; type: cell-based, COS-7; how it was run: as §1
Gonadotropin-releasing hormone receptor (Homo sapiens, UniProt P30968, H306E), sequence (P30968 whole entry H306E): as the sequence (P30968 whole entry D302A) above, with A302D, H306E counted along it

[12] = biological target: Gonadotropin-releasing hormone receptor (Homo sapiens, UniProt P30968, F272L); test: Displacement of [125I]-His5, D-Tyr6]GnRH from GnRHR F272L mutant expressed in COS7 cells; type: cell-based, COS-7; how it was run: as §1
Gonadotropin-releasing hormone receptor (Homo sapiens, UniProt P30968, F272L), sequence (P30968 whole entry F272L): as the sequence (P30968 whole entry D302A) above, with F272L, A302D counted along it

[13] = biological target: Gonadotropin-releasing hormone receptor (Homo sapiens, UniProt P30968, F313L); test: Displacement of [His5, D-Tyr6]GnRH from GnRHR F313L mutant expressed in COS7 cells; type: cell-based, COS-7; how it was run: as §1
Gonadotropin-releasing hormone receptor (Homo sapiens, UniProt P30968, F313L), sequence (P30968 whole entry F313L): as the sequence (P30968 whole entry D302A) above, with A302D, F313L counted along it

[14] = biological target: Gonadotropin-releasing hormone receptor (Homo sapiens, UniProt P30968, H306A); test: Displacement of [His5, D-Tyr6]GnRH from GnRHR H306A mutant expressed in COS7 cells; type: cell-based, COS-7; how it was run: as §1
Gonadotropin-releasing hormone receptor (Homo sapiens, UniProt P30968, H306A), sequence (P30968 whole entry H306A): as the sequence (P30968 whole entry D302A) above, with A302D, H306A counted along it

SMILES	pIC50 [1]	pIC50 [2]	pIC50 [3]	pIC50 [4]	pIC50 [5]	pIC50 [6]	pIC50 [7]	pIC50 [8]	pIC50 [9]	pIC50 [10]	pIC50 [11]	pIC50 [12]	pIC50 [13]	pIC50 [14]
CN(CCc1ccccc1)Cc1c(-c2ccc([N+](=O)[O-])cc2)sc2c1c(=O)n(-c1ccccc1)c(=O)n2Cc1c(F)cccc1F	5.80	< 5.00	< 5.00	< 5.00	5.72	5.30	5.89	< 5.00	5.72	< 5.00	5.15	5.96	< 5.00	5.48
CN(Cc1ccccc1)Cc1c(-c2ccc([N+](=O)[O-])cc2)sc2c1c(=O)n(-c1ccccc1)c(=O)n2Cc1c(F)cccc1F	5.72	< 5.00	< 5.00	< 5.00	5.96	< 5.00	5.80	< 5.00	5.85	< 5.00	< 5.00	6.22	< 5.00	5.52
CN(Cc1ccccc1)Cc1c(-c2ccc(NC(=O)c3ccccc3)cc2)sc2c1c(=O)n(-c1ccccc1)c(=O)n2Cc1c(F)cccc1F	7.82	7.66	6.42	5.82	7.70	7.51	7.59	6.66	7.89	7.00	6.10	8.22	6.40	6.40
CN(Cc1ccccc1)Cc1c(-c2ccc(N)cc2)sc2c1c(=O)n(-c1ccccc1)c(=O)n2Cc1c(F)cccc1F	6.41	5.80	5.40	< 5.00	6.41	5.82	6.43	< 5.00	6.28	6.02	6.30	6.68	< 5.00	6.15
CC(=O)Nc1ccc(-c2sc3c(c2CN(C)Cc2ccccc2)c(=O)n(-c2ccccc2)c(=O)n3Cc2c(F)cccc2F)cc1	6.68	6.62	5.64	5.36	7.28	6.64	7.51	5.62	6.80	5.96	5.80	7.54	5.70	5.77
CN(CCc1ccccn1)Cc1c(-c2ccc([N+](=O)[O-])cc2)sc2c1c(=O)n(-c1ccccc1)c(=O)n2Cc1c(F)cccc1F	7.24	6.96	< 5.00	5.70	6.05	6.35	6.70	5.44	7.40	5.58	6.40	7.28	5.35	6.62
CN(Cc1ccccc1)Cc1c(-c2ccc(NC(=O)NCc3ccccc3)cc2)sc2c1c(=O)n(-c1ccccc1)c(=O)n2Cc1c(F)cccc1F	5.96	6.72	6.41	5.22	7.15	7.15	7.52	5.92	6.30	6.05	5.40	7.70	5.85	6.22
CN(Cc1ccccc1)Cc1c(-c2ccc(NC3=NCCN3)cc2)sc2c1c(=O)n(-c1ccccc1)c(=O)n2Cc1c(F)cccc1F	5.48	5.99	< 5.00	5.30	6.46	5.85	6.32	5.28	5.68	5.74	6.10	6.62	< 5.00	5.36
